Data on one compound can be found in ChEMBL document CHEMBL3526151, “Reversible disulfide formation of the glutamate carboxypeptidase II inhibitor E2072 results in prolonged systemic exposures in vivo” (Drug Metab Dispos, 2012).

Data set [1] has as its system Rattus norvegicus. The data set can be described thus: Toxicity in Sprague-Dawley rat chronic constriction injury model assessed as paw withdrawal latencies on non-ligated side at 10 mg/kg/day, po. It is filed as organism-based. Also noted: route oral. As to conditions: in vivo.
A short description of data set [2]: Half life in Sprague-Dawley rat at 1 mg/kg, po administered via gavage measured under fasted conditions by LC-MS/MS analysis. The class given is ADME, organism-based. As to conditions: in vivo. Also noted: dose 1 mg/kg, route oral.
A short description of data set [3]: Metabolic stability in Sprague-Dawley rat plasma assessed as compound remaining at 5 uM after 1 hr by LC-MS/MS analysis. It is filed as ADME, cell-free. Particulars: read-out: Stability. A digest of the protocol: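 Compound at 5 and 10 µM was incubated at 37°C in Sprague-Dawley rat or cynomolgus monkey plasma. Aliquots taken at 0, 30 and 60 min were quenched with acetonitrile and analyzed by LC-MS/MS. Percent remaining = analyte/internal-standard area ratio at time t divided by that at time 0.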

The nature of data set [4]: AUC(0 to infinity) in Sprague-Dawley rat at 10 mg/kg, iv by LC-MS/MS analysis. Particulars: plasma. The class given is ADME, organism-based. Details: time infinity, dose 10 mg/kg, route intravenous. A digest of the protocol:
(§1)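 Male Sprague-Dawley rats dosed intravenously at 10 mg/kg (n = 6). Blood sampling extended to 7 days into heparin tubes containing NEM. Plasma assayed for parent and homodisulfide by LC-MS/MS, calibration range 1–5000 ng/ml. Noncompartmental analysis, t1/2 = 0.693/λz. Mean ± S.D.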

The nature of data set [5]: Cmax in Sprague-Dawley rat sciatic nerve at 10 mg/kg, po administered as single dose measured per gm of tissue by LC-MS/MS analysis. Also noted: dose 10 mg/kg, route oral. The class given is ADME, organism-based. An outline of the steps:
(§2)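 Male Sprague-Dawley rats were dosed orally with 10 mg/kg/day, either once or daily for 5 days; n = 4 per group. Blood was taken by cardiac puncture and liver, kidney, brain and sciatic nerve were collected at 0–8 h post-dose. Tissues were homogenized in PBS containing NEM at equal volume per gram. NEM-derivatized analyte was extracted with methanol and quantified by LC-MS/MS (1–5000 ng/ml). Cmax is the observed value.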

A short description of data set [6]: Cmax in Sprague-Dawley rat brain at 10 mg/kg, po administered as single dose measured per gm of tissue by LC-MS/MS analysis. The class given is ADME, organism-based. Details: dose 10 mg/kg, route oral. A digest of the protocol: as §2
Data set [7] can be described thus: Phase 2 metabolic stability in mouse liver microsomes assessed as compound remaining at 10 uM measured for 1 hr by LC-MS/MS analysis in absence of cofactors. Particulars: read-out: Stability. It is filed as ADME. A digest of the protocol:
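Glucuronidation in liver microsomes of the named species, 0.5 mg/ml protein, compound at 10 μM final, in 50 mM Tris-HCl pH 7.5 with 8 mM MgCl2 and 25 μg/ml alamethicin. Preincubated at 37°C, then started with 2 mM UDPGA (final); cofactor-free controls run alongside. Duplicate reactions, sampled up to 1 h, quenched with cold acetonitrile plus internal standard; disappearance followed by LC-MS/MS.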
On the technique in general: Liver microsomes are a subcellular fraction often used to study metabolism.

The nature of data set [8]: AUC(0 to last) in Sprague-Dawley rat at 1 mg/kg, iv administered as bolus injection measured under fasted conditions by LC-MS/MS analysis. It is filed as ADME, organism-based. Also noted: time 0 - last, dose 1 mg/kg, route intravenous. Particulars: plasma. An outline of the steps: (§3)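 Male Sprague-Dawley rats (280–330 g), jugular vein cannulated, fasted overnight until 4 h post-dose. Single tail-vein bolus of 0.1, 1, 10 or 30 mg/kg in 50 mM HEPES buffered saline, pH 7.4. Blood drawn 0–24 h into heparin tubes containing NEM. Plasma quantified by LC-MS/MS after NEM derivatization. Noncompartmental analysis: AUClast by linear trapezoidal rule, Cl = dose/AUC0-∞. Mean ± S.D., n = 4–9.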

Data set [9] is described as follows: Cmax in Sprague-Dawley rat at 10 mg/kg, iv by LC-MS/MS analysis. Particulars: in vivo. Details: dose 10 mg/kg, route intravenous. The class given is ADME, organism-based. A digest of the protocol:
as §1

Data set [10] in a line: Tmax in Sprague-Dawley rat at 10 mg/kg, po administered via gavage measured under fed conditions by LC-MS/MS analysis. The class given is ADME, organism-based. Also noted: dose 10 mg/kg, route oral. As to conditions: in vivo. An outline of the steps: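 Nonfasted male Sprague-Dawley rats gavaged once at 10 mg/kg in 50 mM HEPES-buffered saline pH 7.4. Blood into heparin/NEM tubes at 0, 0.25, 0.5, 1, 2, 4, 6, 8 and 24 h. Plasma analysed by LC-MS/MS; Tmax taken as the observed value.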

Data set [11] deals with Rattus norvegicus. Nature of the data set: Analgesic activity in Sprague-Dawley rat chronic constriction injury model assessed as change in paw withdrawal latency at 10 mg/kg/day, po measured 11 days after drug treatment cessation (reference value: -2.77 +/-0.3 s). The class given is functional.
Data set [12] is described as follows: Clearance in Sprague-Dawley rat at 1 mg/kg, iv administered as bolus injection measured under fasted conditions by LC-MS/MS analysis. It is filed as ADME, organism-based. Also noted: dose 1 mg/kg, route intravenous. As to conditions: in vivo. An outline of the steps: as §3
Data set [13] deals with Rattus norvegicus. The data set can be described thus: AUC(0 to infinity) in Sprague-Dawley rat at 0.1 mg/kg, po administered via gavage measured under fasted conditions by LC-MS/MS analysis. It is filed as ADME, organism-based, Plasma. Details: time infinity, dose 0.1 mg/kg, route oral. Particulars: in vivo. A digest of the protocol:
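Fasted male Sprague-Dawley rats (280–330 g) received 0.1, 1, 10 or 30 mg/kg by oral gavage in 50 mM HEPES buffered saline, pH 7.4. Blood drawn at 0.25–24 h into heparin/NEM tubes; plasma analyzed by LC-MS/MS. Cmax taken as observed. AUC by linear trapezoidal rule with extrapolation by λz. Cl/F and Vd/F reported. Mean ± S.D., n = 4–9.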

A short description of data set [14]: Phase 1 metabolic stability in human liver microsomes assessed as compound remaining at 10 uM measured for 1 hr by LC-MS/MS analysis in absence of cofactors. It is filed as ADME. Particulars: read-out: Stability. An outline of the steps: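 Cofactor-free controls were run for each microsomal incubation: 0.5 mg/ml liver microsomes with 10 µM compound, omitting cofactors, so that cofactor-independent degradation could be measured. Samples were taken up to 1 h, quenched with acetonitrile containing internal standard, and the percent remaining was determined by LC-MS/MS.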

The subject of data set [15] is Rattus norvegicus. The data set can be described thus: Analgesic activity in Sprague-Dawley rat chronic constriction injury model assessed as change in paw withdrawal latency at 10 mg/kg/day, po measured 4 days after drug treatment cessation (reference value: -2.85 +/-0.32 s). The class given is functional.
For data set [16], the species on record is Rattus norvegicus. Nature of the data set: Drug recovery in Sprague-Dawley rat plasma stability experiment. Particulars: in vitro.
The nature of data set [17]: Volume of distribution in cynomolgus monkey at 5 mg/kg, iv administered as bolus injection by LC-MS/MS analysis. It is filed as ADME, organism-based, Macaca fascicularis. Details: dose 5 mg/kg, route intravenous. Particulars: in vivo. An outline of the steps:
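Monkey i.v. bolus at 5 mg/kg nominal (n=3), TCEP-treated HEPES solution, via cephalic or saphenous vein. Arterial blood into NEM tubes over 9 days. Plasma measured by LC-MS/MS; Vd = dose/(AUCinf·λz).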

A short description of data set [18]: Apparent oral clearance in Sprague-Dawley rat at 10 mg/kg, po administered via gavage measured under fed conditions by LC-MS/MS analysis. The class given is ADME, organism-based. Details: dose 10 mg/kg, route oral. Particulars: in vivo. A digest of the protocol:
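Nonfasted male Sprague-Dawley rats given a single 10 mg/kg oral dose in 50 mM HEPES buffered saline, pH 7.4. Plasma collected 0.25–24 h into heparin/NEM tubes and assayed by LC-MS/MS. Noncompartmental parameters derived, including Cl/F and Vd/F. Mean ± S.D., n = 6–9.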

Data set [19] can be described thus: Phase 1 metabolic stability in monkey liver microsomes assessed as compound remaining at 10 uM measured for 1 hr by LC-MS/MS analysis. It is filed as ADME, Macaca mulatta. As to conditions: rhesus monkey, read-out: Stability. A digest of the protocol:
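Liver microsomes (0.5 mg/ml) were incubated with 10 µM compound (final) in 100 mM potassium phosphate, pH 7.4. An NADPH-regenerating system was present: 1.3 mM NADPH, 3.3 mM glucose 6-phosphate, 3.3 mM MgCl2, 0.4 U/ml G6PDH and 50 µM sodium citrate. Runs were in duplicate, with samples taken up to 1 h and quenched with acetonitrile containing internal standard. Loss of compound was followed by LC-MS/MS.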

Molecules are shown by their SMILES. A value given as a limit tells only on which side of the number the result lay.

With `O=C(O)c1cccc(-c2cccc(CCS)c2C(=O)O)c1`, in data set [1], the Activity entry is “Non-toxic”. Moreover, the half-life (commonly how long it takes for the measured level to halve) in [2] was 3.72 h. For the same compound, the remaining at 1 h, 5 µM in data set [3] was determined as 55%. The area under the curve AUC(0-inf) – broadly, the area under the concentration-time curve extrapolated to infinity – in data set [4] amounted to 87000 ng·h/mL. Moreover, the Cmax (commonly the maximum level reached in the sampled fluid or tissue) in data set [5] turned out to be 203 ng/g; in data set [6], 25 ng/g; in data set [9] it was 57.2 µg/mL. The remaining at 1 h, 10 µM in data set [7], in [14] and in [19] was greater than 90% each time. For the same compound, in data set [8], the AUC(0-t) (commonly the area under the concentration-time curve up to a stated or last time point) amounted to 12700 ng·h/mL. Further, the Tmax (as a rule, the time from dosing to the highest level) in data set [10] amounted to 0.29 h. The results for the Time in [11] and in data set [15] were -1.9 s and -1.36 s, respectively. In data set [12], the clearance (usually the rate of elimination divided by the concentration) is 0.833 mL/min/kg. For the same compound, the AUC – broadly, the area under the concentration-time curve, a measure of exposure – in [13] turned out to be 605 ng·h/mL. Besides, the Drug recovery in data set [16] is 60%. For the same compound, the Vd (commonly a proportionality between amount in the body and measured concentration, not a real space) in data set [17] is 0.72 L/kg. Besides, the CL/F (as a rule, clearance divided by bioavailability, as obtained after extravascular dosing) in [18] was 5 mL/min/kg.
